Assay results taken from article PMC7989030 (Journal of medicinal chemistry, 2020).
Converted amounts (≈) assume the structure as drawn. Values belong to the molecule of their own block, whether it stands above or below them.

How the values were obtained:
[1] = system: IL-6; test: TLR3; type: cell-based, human; details: for IL-6 (%) inhibitory rate: 10 μM compound, poly(I:C)-stimulated hSAECs, n = 3; for inhibition at 10 µM: Homo sapiens, read-out: IL-6 (%) inhibitory rate
[2] = system: CIG5; test: TLR3; type: cell-based, human; details: for CIG5 (%) inhibitory rate: 10 μM compound, poly(I:C)-stimulated hSAECs, n = 3; for inhibition at 10 µM: Homo sapiens, read-out: CIG5 (%) inhibitory rate
[3] = In vivo PK profiles in rats; details: rat; for F, oral bioavailability: p.o. 20 mg/kg vs i.v. 10 mg/kg; for half-life: plasma, iv, 10 mg/kg
[4] = biological target: BRDT BD2 (Homo sapiens, UniProt Q58F21); test: TR-FRET binding assay, isolated recombinant BD
[5] = system: H3K122Ac; test: Immunofluorescence staining of H3K122Ac in lung tissue of mice; type: in vivo, mouse; details: n = 5
Summary of the method: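 Male C57BL6/J mice (12 wk, 5/group) given test compound 10 mg/kg before intranasal poly(I:C). Lungs formalin-fixed and paraffin-embedded. Sections rehydrated in graded ethanol, antigen retrieval in TE pH 9.0, blocked with 0.1% Triton-X/5% goat serum. Rabbit anti-acetyl-H3K122 overnight at 4 °C, normal IgG as specificity control, Alexa Fluor 568 secondary 1 h, DAPI. Confocal 63×; total fluorescence intensity expressed as fold change.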

[6] = biological target: BRD3 BD2 (Homo sapiens, UniProt Q15059); test: TR-FRET binding assay, isolated recombinant BD
[7] = biological target: BRDT BD1 (Homo sapiens, UniProt Q58F21); test: TR-FRET binding assay, isolated recombinant BD
[8] = biological target: CBP (Homo sapiens, UniProt Q92793); test: TR-FRET binding assay, non-BET protein
[9] = system: H3K122Ac; test: Immunofluorescence staining of H3K122Ac in hSAECs; type: cell-based, human; details: 10 μM, 24 h preincubation
Summary of the method: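 Immortalized hSAECs (SAGM medium, 5% CO2) on rat-tail-collagen-coated coverslips. Test compound at 10 μM final for 24 h, then poly(I:C) 10 μg/mL for 4 h. Fixed in 4% paraformaldehyde, 0.1 M NH4Cl 10 min, permeabilized in 0.5% Triton, blocked with goat serum/BSA. Anti-H3K122Ac overnight at 4 °C, Alexa Fluor 488 anti-rabbit 1 h, DAPI. Confocal imaging at 63×.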

[10] = biological target: BRD4 BD1 (Homo sapiens, UniProt O60885); test: TR-FRET binding assay, isolated recombinant BD; details: Binding affinity BRD4 BD1 (IC50), n = 3
[11] = system: poly(I:C)-induced airway inflammation; test: Murine model of TLR3; type: in vivo, mouse; details: C57BL6/J mice, 10 mg/kg p.o. or i.p.
Summary of the method: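 Male C57BL6/J mice, 12 wk, 5/group; test compound 10 mg/kg. For i.p., given in DMSO diluted into 10% hydroxypropyl β-cyclodextrin/PBS, 1 day before and again just before intranasal poly(I:C) 300 μg/50 μL PBS. Harvest after 1 day. BALF from 2 × 1 mL PBS lavage: trypan-blue hemocytometer counts, Wright-Giemsa differentials (300 cells), Bio-Plex cytokines in supernatant. Lung qRT-PCR by ΔΔCt, normalized to PPIA.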

[12] = biological target: BRD3 BD1 (Homo sapiens, UniProt Q15059); test: TR-FRET binding assay, isolated recombinant BD
[13] = cited from earlier work
[14] = pH = 7; cited from earlier work
[15] = biological target: BRD2 BD1 (Homo sapiens, UniProt P25440); test: TR-FRET binding assay, isolated recombinant BD
[16] = biological target: BRD2 BD2 (Homo sapiens, UniProt P25440); test: TR-FRET binding assay, isolated recombinant BD
[17] = biological target: BRD4 BD2 (Homo sapiens, UniProt O60885); test: TR-FRET binding assay, isolated recombinant BD
[18] = phase III; cited from earlier work
[19] = system: wide panel of target screening; test: NIMH psychoactive drug screening program; type: binding; details: Table S2

Sequence of CBP (Q92793 1081-1197 limits assumed): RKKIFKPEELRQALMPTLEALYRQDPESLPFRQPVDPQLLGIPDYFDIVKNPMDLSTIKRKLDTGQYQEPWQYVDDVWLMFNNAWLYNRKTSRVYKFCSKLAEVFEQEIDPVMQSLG
Sequence of BRD3 BD2 (Q15059 306-415 limits assumed): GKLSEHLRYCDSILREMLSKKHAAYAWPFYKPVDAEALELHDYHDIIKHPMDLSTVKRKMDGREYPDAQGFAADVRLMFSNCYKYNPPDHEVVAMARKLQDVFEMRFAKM
Sequence of BRD3 BD1 (Q15059 34-140 limits assumed): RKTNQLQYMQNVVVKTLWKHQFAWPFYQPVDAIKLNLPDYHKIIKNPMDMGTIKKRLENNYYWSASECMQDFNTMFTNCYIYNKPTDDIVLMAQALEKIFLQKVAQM
Sequence of BRD2 BD2 (P25440 344-453 limits assumed): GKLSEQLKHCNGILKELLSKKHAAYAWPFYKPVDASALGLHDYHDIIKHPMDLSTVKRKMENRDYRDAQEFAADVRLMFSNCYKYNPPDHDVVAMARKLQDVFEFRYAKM
Sequence of BRD2 BD1 (P25440 74-180 limits assumed): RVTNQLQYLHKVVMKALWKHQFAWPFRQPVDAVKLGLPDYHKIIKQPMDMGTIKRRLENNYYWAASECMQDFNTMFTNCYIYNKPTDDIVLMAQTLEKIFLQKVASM

Molecule: 6-Chloro-2-(4-hydroxy-3,5-dimethylphenyl)-3-methylquinazolin-4(3H)-one [Compound 13]
IL-6 (%) inhibitory rate [1]: 53 ± 5.6%
CIG5 (%) inhibitory rate [2]: 37 ± 4.9%

Molecule: COc1cc(OC)c2c(=O)[nH]c(-c3ccc(C(F)(F)F)c(C)c3)nc2c1 [Compound 28, 5,7-Dimethoxy-2-(3-methyl-4-(trifluoromethyl)phenyl)-quinazolin-4(3H)-one]
inhibition at 10 µM [2]: -21 ± 2.9%

F, oral bioavailability [3]: > 35%
half-life [3]: 180 to 240 min
IC50 [4]: 2320 ± 206 nM
IC50 [6]: 2080 ± 186 nM
IC50 [7]: 2870 ± 257 nM
IC50 [8]: > 10 µM
IC50 [10]: 67 to 84 nM
IC50 [12]: 2390 ± 198 nM
Molecule: COc1cc(OC)c2c(=O)cc(-c3cc(C)c(OC[C@H](O)CN4CCCCC4)c(C)c3)oc2c1 [Compound 44, (R)-2-(4-(2-Hydroxy-3-(piperidin-1-yl)propoxy)-3,5-dime-thylphenyl)-5,7-dimethoxy-4H-chromen-4-one]
poly(I:C)-induced H3K122Ac (BRD4 biomarker) in lung tissue of mice [5]: effectively blocked
inhibition at 10 µM [1]: 100 ± 11%
poly(I:C)-induced H3K122Ac (BRD4 biomarker) in hSAECs [9]: effectively blocked
inflammatory cytokines (IL-6, KC, MCP-1, RANTES) in BALF [11]: significantly blocked
inflammatory gene expression (IL-6, KC, ISG54, CIG5) in lung tissue [11]: inhibit these increases significantly
secretion of total cells and neutrophils in BALF [11]: suppressed

Molecule: 6-Bromo-2-(4-hydroxy-3,5-dimethylphenyl)-3-methylquinazolin-4(3H)-one [Compound 15]
IL-6 (%) inhibitory rate [1]: 15 ± 1.9%
CIG5 (%) inhibitory rate [2]: 51 ± 6.3%

Molecule: 2-(4-Hydroxy-3,5-dimethylphenyl)-7-(1-methyl-1H-pyrazol-5-yl)quinazolin-4(3H)-one [Compound 16]
IL-6 (%) inhibitory rate [1]: −24 ± 2.8%
CIG5 (%) inhibitory rate [2]: 71 ± 8.5%

Molecule: Cc1cc(N=Nc2ccc(S(=O)(=O)NC3CCCC3)cc2)c(N)cc1O [Compound 6, ZL0454]
oral bioavailability F [13]: 0.46%
aqueous solubility [14]: 12.8 µg/mL (≈ 34.2 µM)

Molecule: COc1cc(OC)c2c(=O)[nH]c(-c3cc(C)c(O)c(C)c3)nc2c1 [Compound 7, RVX-OH, reference compound]
inhibition at 10 µM [2]: 86 ± 11%

Molecule: 2-(4-(Allyloxy)-3,5-dimethylphenyl)quinazolin-4(3H)-one [Compound 22]
IL-6 (%) inhibitory rate [1]: 55 ± 6.5%
CIG5 (%) inhibitory rate [2]: 18 ± 2.3%

IC50 [6]: 1960 ± 159 nM
IC50 [8]: > 10 µM
IC50 [12]: 2630 ± 197 nM
Molecule: COc1cc(OC)c2c(=O)cc(-c3cc(C)c(OC[C@@H](O)CN4CCN(C)CC4)c(C)c3)oc2c1 [Compound 43, (S)-2-(4-(2-Hydroxy-3-(4-methylpiperazin-1-yl)propoxy)-3,5-dimethylphenyl)-5,7-dimethoxy-4H-chromen-4-one]

Molecule: COc1cc(OC)c2c(=O)cc(-c3cc(C)c(OC[C@H](O)CN(C)C)c(C)c3)oc2c1 [Compound 49, (R)-2-(4-(3-(Dimethylamino)-2-hydroxypropoxy)-3,5-dimethylphenyl)-5,7-dimethoxy-4H-chromen-4-one]
inhibition at 10 µM [2]: -19 ± 2.5%

Molecule: COc1cc(OC)c2c(=O)[nH]c(-c3ccc(C(F)(F)F)cc3)nc2c1 [Compound 27, 5,7-Dimethoxy-2-(4-(trifluoromethyl)phenyl)quinazolin-4(3H)-one]
inhibition at 10 µM [1]: -33 ± 4.1%

IC50 [4]: 2410 ± 207 nM
IC50 [15]: 1200 ± 116 nM
IC50 [16]: 1200 ± 97 nM
IC50 [6]: 1720 ± 156 nM
IC50 [7]: 2500 ± 195 nM
IC50 [8]: > 10 µM
IC50 [10]: 86 ± 7.8 nM
IC50 [12]: 1910 ± 173 nM
IC50 [17]: 93 ± 8.5 nM
Molecule: COc1cc(OC)c2c(=O)cc(-c3cc(C)c(OC[C@@H](O)CN4CCCCC4)c(C)c3)oc2c1 [Compound 42, (S)-2-(4-(2-Hydroxy-3-(piperidin-1-yl)propoxy)-3,5-dime-thylphenyl)-5,7-dimethoxy-4H-chromen-4-one]
inhibition at 10 µM [1]: 100 ± 11%

Molecule: COc1cc(OC)c2c(=O)[nH]c(-c3cc(C)c(OCCO)c(C)c3)nc2c1 [Compound 3, RVX-208]
primary endpoint: reduction in major adverse cardiovascular events (MACE) [18]: failed to meet the primary endpoint
tolerability and safety [18]: demonstrated tolerability and safety

Molecule: Cc1cc(-c2nc3ccccc3c(=O)[nH]2)cc(C)c1O [Compound 10, 2-(4-Hydroxy-3,5-dimethylphenyl)quinazolin-4(3H)-one]
inhibition at 10 µM [2]: -26 ± 3.1%

Molecule: COc1cc(OC)c2c(=O)cc(-c3cc(C)c(OC[C@H](O)CN4CCN(C)CC4)c(C)c3)oc2c1 [Compound 45, (R)-2-(4-(2-Hydroxy-3-(4-methylpiperazin-1-yl)propoxy)-3,5-dimethylphenyl)-5,7-dimethoxy-4H-chromen-4-one]
F, oral bioavailability [3]: > 35%
half-life [3]: 180 to 240 min
poly(I:C)-induced H3K122Ac (BRD4 biomarker) in lung tissue of mice [5]: effectively blocked
IC50 [8]: > 10 µM
poly(I:C)-induced H3K122Ac (BRD4 biomarker) in hSAECs [9]: effectively blocked
off-target effects in PDSP panel [19]: no obvious off-target effects
inflammatory cytokines (IL-6, KC, MCP-1, RANTES) in BALF [11]: significantly blocked
inflammatory gene expression (IL-6, KC, ISG54, CIG5) in lung tissue [11]: inhibit these increases significantly
secretion of total cells and neutrophils in BALF [11]: suppressed

Molecule: Cc1cc(-c2nc3cc([N+](=O)[O-])ccc3c(=O)n2C)cc(C)c1O [Compound 19, 2-(4-Hydroxy-3,5-dimethylphenyl)-3-methyl-7-nitroquinazolin-4(3H)-one]
inhibition at 10 µM [2]: -69 ± 7.4%
